NPY-Y1 antag – blocks the human neuropeptide Y Y1 receptor; P25929; HEK293-CNG Y1 cells, membrane potential fluorescence; NPY at EC95, then isoproterenol; inhibition, % at 3.6 µM; 200,000 tested, 1% active; AID 1040;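 active means inhibition above the campaign mean inhibition of all tested compounds plus 3 SD, cut at about 20% in these data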;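 further: 0% = DMSO wells given NPY plus isoproterenol and 100% = isoproterenol alone without NPY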
Target sequence (P25929 whole entry, looked up): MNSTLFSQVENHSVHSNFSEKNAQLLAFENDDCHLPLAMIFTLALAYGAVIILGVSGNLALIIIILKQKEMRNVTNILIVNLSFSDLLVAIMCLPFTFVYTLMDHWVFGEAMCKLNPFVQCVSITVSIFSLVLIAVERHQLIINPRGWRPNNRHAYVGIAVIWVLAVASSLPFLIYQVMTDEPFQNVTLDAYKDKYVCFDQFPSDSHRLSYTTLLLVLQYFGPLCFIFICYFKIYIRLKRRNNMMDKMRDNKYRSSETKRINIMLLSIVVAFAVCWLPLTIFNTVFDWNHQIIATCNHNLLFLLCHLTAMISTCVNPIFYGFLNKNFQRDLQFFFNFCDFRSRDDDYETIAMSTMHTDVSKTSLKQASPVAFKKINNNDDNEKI
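Assay system: HEK293 cells with Y1 receptor plus CNG channel | Probe or stimulus: NPY (25 nM), isoproterenol (1 µM), Ro 20-1724 (25 µM) | Timing: Compound incubation 1 h at room temperature, readout 45 min post-stimulation | Measured by: Membrane-potential fluorescent dye readout | Benchmarks: High control isoproterenol alone, low control NPY with isoproterenol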
WT yeast gro inh – growth inhibition of WT yeast, mitochondrial fusion screen; inhibition, % at 10 µM; 190,000 tested, 2.1% active; mitochondrial fusion phenotypic screen, WT strain; AID 1362; in the data active means inhibition above about 58%; tested in S. cerevisiae
NPY2 pot ag – potentiates or activates human NPY-Y2 receptor; activation, % at 3.6 µM; P49146; cells expressing NPY-Y2, potentiator/agonist read-out; 220,000 tested, 0.45% active; in the data active means activation above about 27%;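 further: cells stimulated with NPY near EC25 plus isoproterenol at EC100; 0% = vehicle plus submaximal agonist and 100% = vehicle plus saturating agonist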
RAM network inh – blocks the yeast RAM network; S. cerevisiae dse1pr::URA3 reporter, 5-FOA growth OD615, 2 d; analog-sensitive cbk1-as2 kinase mutant strain; inhibition, % at 50 µM; 190,000 tested, 1.8% active; AID 868;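 active means inhibition above a set limit, 3 SD over mean compound inhibition, cut at about 8.4% in these data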;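 further: 0% = DMSO-only wells with no growth and 100% = 10 µM 1-NA-PP1 full growth; inhibition rescues growth on 5-FOA so higher OD means more RAM inhibition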
NPY-Y1 PAM-ag – potentiates or activates human NPY-Y1 receptor; NPY-Y1 expressing cells, potentiator/agonist activation; 220,000 tested, 0.37% active; P25929; activation, % at 3.6 µM; in the data active means activation above about 33%, passing the limit was not always enough;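 further: cells stimulated with NPY at EC10 then isoproterenol at EC100; 0% = low agonist plus stimulus and 100% = saturating agonist plus stimulus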
NPY Y2 blocker – NPY-Y2 (human) receptor antagonism; P49146; NPY-Y2 expressing cells, antagonist mode; inhibition, % at 2.7 µM; 140,000 tested, 0.99% active; AID 793;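 further: 0% = vehicle with agonist challenge and 100% = reference antagonist with challenge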
NPY-Y1 ant conf – human NPY-Y1 antagonism, confirmation; 1,200 tested, 21% active; AID 1254; HEK293-CNG NPY-Y1, membrane potential fluorescence, cAMP; NPY challenge against isoproterenol-raised cAMP; inhibition, % at 3.6 µM; shares compounds with NPY-Y1 antag; in the data active means inhibition above about 20%;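 further: 0% = vehicle with agonist plus stimulus and 100% = stimulus alone without agonist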
NPY2 antag ctr – human NPY-Y2 antagonism in NPY-Y1 counter-screen; inhibition, % at 3.6 µM; 1,200 tested, 28% active; AID 1255; HEK293 NPY-Y2 CNG membrane potential fluorescence; cells given NPY, then isoproterenol; shares compounds with NPY-Y1 antag;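 further: 0% = DMSO with agonist challenge and 100% = reference antagonist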
Active calls of the source: *; . = no result shown. An excerpt weighted towards active compounds, which were near 4.9% of everything screened. Unless noted, no stated cut-off is given here; in the data, active means inhibition above about 17%; inactive means the rest.

SMILES | NPY-Y1 antag | WT yeast gro inh | NPY2 pot ag | RAM network inh | NPY-Y1 PAM-ag | NPY Y2 blocker | NPY-Y1 ant conf | NPY2 antag ctr
O=C1c2cccc3c(N4CCCCC4)ccc(c23)C(=O)N1c1ccc(O)cc1 | 22* | 42 | -18 | 8 | -21 | . | 15 | 20*
COc1cc(NC(=O)COC(=O)C=C(C)C)c(C)cc1[N+](=O)[O-] | 6 | 9 | -3 | 3 | 1 | . | . | .
COc1ccc(C2CC(c3ccc4ccccc4c3)=NN2C(=O)CNC2CCCCC2)cc1 (configuration not stated) | 30* | 38 | 15 | 1 | 5 | . | 37* | 33*
O=C(Cc1cccs1)N(CC1CCCO1)C1(C(=O)NC2CCCC2)CCCCC1 (configuration not stated) | 36* | -9 | -10 | 1 | -17 | . | 14 | 8
Cc1ccc(-n2cc(CNCCn3nc(C)cc3C)c(-c3ccc(F)cc3)n2)cc1 | 26* | 74 | -7 | -1 | -19 | . | 27* | 14
O=C(NC1CCCC1)C(c1ccco1)N(Cc1ccccc1)C(=O)c1csnn1 (configuration not stated) | 30* | 0 | -1 | 0 | 0 | 14 | 4 | 5
CCOC(=O)c1c(NC2OC(=O)c3c2ccc(OC)c3OC)sc(C(=O)OC(C)(C)C)c1C (configuration not stated) | 5 | 25 | 4 | 0 | 2 | 4 | . | .
Cc1ccc(N2C(=O)c3ccccc3NC2C(C)Cc2ccc3c(c2)OCO3)cc1 (configuration not stated) | 44* | 41 | -17 | 4 | -51 | 17 | 120* | 108*
O=C(O)CC1S/C(=N/N=C2CCCCC2)N(c2ccccc2)C1=O (configuration not stated) | -2 | -3 | -12 | 0 | 6 | 3 | . | .
Cc1ccccc1NC1=C(Cl)C(=O)N(C2CCCCC2)C1=O | 22* | 69* | 7 | 1 | -14 | 3 | 7 | 1
CCCN1Cc2cccc(C(=O)N3CCN(c4ccc(OC)cc4)CC3)c2C1=O | -4 | -21 | -4 | 1 | 6 | . | . | .
COc1ccc(C(=O)Nc2ccc(-c3ccc(C)o3)cc2)cc1S(=O)(=O)N1CCOCC1 | 20* | 4 | 15 | 6 | 23 | 0 | 16 | 14
CCOC(=O)c1ccc(NC(=O)Oc2cc(C)c(Cl)cc2C(C)C)cc1 | . | . | -13 | . | 5 | . | . | .
COc1ccc(NC(=O)C2=C(C)NC(=O)NC2c2cccs2)c(OC)c1 (configuration not stated) | 1 | -28 | 11 | 1 | 20 | . | . | .
CCOC(=O)C1CCN(CC(=O)Nc2c(C(=O)OC)[nH]c3cccc(Cl)c23)CC1 | -2 | 12 | 4 | 0 | 7 | -1 | . | .
CCCCOC(=O)c1cc(=O)[nH]c2ccc(C)cc12 | 22* | 12 | 3 | 3 | -5 | . | 10 | 8
CCOC(=O)c1cnc(SCc2nc(N)nc(Nc3ccccc3)n2)nc1N | 2 | 3 | 4 | 4 | 1 | -1 | . | .
C=CCOc1ccc(Br)cc1/C=N/O | 24* | 4 | -9 | -2 | -45 | 11 | 12 | 7
Cc1nc(-c2ccccc2)sc1C(=O)NN | 4 | -11 | -3 | 0 | -8 | . | . | .
COC(=O)c1ccc(CSc2nnnn2-c2ccccc2)o1 | 0 | 17 | 6 | 2 | -44 | 0 | . | .
CCCCCCCCCn1c2c(c(=N)c3c1CCC3)CCCC2 | 58* | 80 | -40 | -1 | -78 | . | 102* | 79*
CC(C)(C)NC(=O)c1ccc2c(c1)C1C3CCC(C3)C1C(c1ccccc1)N2 (configuration not stated) | 5 | 47 | -10 | 6 | -30 | 0 | . | .
COc1cc2c3c(c1)/C(=C1/SC(NC(C)=O)=NC1=O)C(=O)N3C(C)(C)C=C2C | -6 | 19 | 21 | 5 | 2 | -3 | . | .
CCn1c(Sc2nc(C)nc3scc(-c4cccs4)c23)n[nH]c1=O | 21* | 82* | -2 | -1 | -3 | 2 | 7 | 37*
CCCNC(=S)Nc1cccc(C(F)(F)F)c1 | -2 | 12 | 20 | -1 | 12 | 3 | . | .
SMILES | NPY-Y1 antag | WT yeast gro inh | NPY2 pot ag | RAM network inh | NPY-Y1 PAM-ag | NPY Y2 blocker | NPY-Y1 ant conf | NPY2 antag ctr
CN(C)N1C(=O)CC(N2CCCCC2)C1=O (configuration not stated) | 8 | 0 | -5 | 3 | 5 | . | . | .
Cc1ccc(C)c(N2CCN(C(=O)C(Cc3ccccc3)n3cccc3)CC2)c1 (configuration not stated) | 25* | 62* | -27 | 6 | -23 | 13 | 11 | 15
Cc1ccc2c(c1)-c1c(ssc1=S)C(C)(C)N2C(=O)CSC1=NCCS1 | -7 | 32 | 24 | 5 | 14 | -6 | . | .
COc1cccc(C2=NN(C(=O)c3ccc(C)o3)C(O)(C(F)(F)F)C2)c1 (configuration not stated) | 31* | 25 | 0 | 1 | -15 | . | 12 | 15
O=C(NCCC1=CCCCC1)c1cc(-c2ccncc2)nc2ccccc12 | 27* | -1 | -71 | 3 | -81 | . | 27* | 23*
COc1ccc(OC)c(S(=O)(=O)N2CCN(C)CC2)c1 | -3 | 2 | -4 | -1 | 4 | 6 | . | .
C=CCNCC(=O)N1N=C(c2ccc3ccccc3c2)CC1c1ccc(OC)cc1 (configuration not stated) | 32* | 37 | -35 | 1 | -37 | . | 32* | 50*
Cc1nc(SCC(O)CO)c([N+](=O)[O-])[nH]1 (configuration not stated) | 0 | -11 | 1 | 0 | -2 | 3 | . | .
COc1ccc(-c2cc(=Nc3ccc(C)cc3)c3ccccc3o2)cc1 | 10 | 4 | 14 | 0 | 21 | 7 | . | .
Cc1cc(C)cc(NC(=O)CN2CCc3ccccc3C2)c1 | 5 | 11 | -3 | 1 | -7 | 6 | . | .
COc1ccc(C2c3[nH]c4ccccc4c3CCN2CCCn2cccn2)c(C)c1C (configuration not stated) | 36* | 17 | -17 | 0 | -15 | . | 19 | 20*
Cc1cc(N2C(=O)C(O)=C(C(=O)c3ccc(C)o3)C2c2cccs2)no1 (configuration not stated) | 7 | 1 | 25 | 2 | 41 | 6 | . | .
CCCCNC(=O)OCCNC(=O)Oc1cccc(C)c1 | 1 | -8 | 24 | 2 | 7 | -1 | . | .
CO/N=C(\c1nonc1N)N1CCN(c2ccc(Cl)cc2[N+](=O)[O-])CC1 | 24* | 75* | -2 | 4 | 2 | 13 | 16 | 9
CCOc1nc(-c2ccc(Cl)cc2Cl)ccc1C#N | 36* | 45 | -13 | 7 | -19 | 13 | 16 | 11
O=C(COc1ccccc1)N(CCc1ccccc1)c1nc(-c2ccc(F)cc2)cs1 | 37* | 7 | -32 | 8 | -45 | 8 | 13 | 19*
CCN1/C(=C/C=C/c2oc3ccc4ccccc4c3[n+]2CC)Oc2ccc3ccccc3c21 | 35* | 76 | -28 | 1 | -24 | . | 30* | 30*

Compound activity deposited in PubChem BioAssay by several laboratories.
